HIF act – HIF pathway transcriptional activation; 0.32% of 300,000 active; U2OS HRE-luciferase reporter, luminescence; normalized: DMSO 0%, desferrioxamine 100%; AID 1910; activation, % at 7.5 µM (by protocol);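 active = mean activation of at least 10% of the iron chelator positive control signal, with at least half of replicates also reaching 10%; inconclusive = mean and replicate majority disagree about reaching 10%; inactive = mean and most replicates under 10%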
ARNT-TACC3 inh – disruptors of human ARNT/TACC3 interaction; Q9Y6A5; AlphaScreen His-ARNT PAS-B/GST-TACC3 binding, luminescence; TACC3 fragment carries E629A point mutation; inhibition, % at 9.99 µM; 0.66% of 390,000 active; AID 623870;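 active = mean inhibition of replicates at least 50% and at least half of replicates each reaching 50%; inconclusive = half or more replicates reach 50% but mean below 50%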;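 also: 0% = complete ARNT plus TACC3 wells and 100% = ARNT alone without TACC3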
AI-2 QS mod – Vibrio harveyi AI-2 quorum sensing modulation; Vibrio harveyi JMH597 AI-2 luminescence/OD600 ratio, 9 h; active compounds read low; strain lacks LuxN and CqsS sensors; 0 = neutral-control median; activity change, % at 7.5 µM; 0.4% of 300,000 active; in the data active = activity change below about -75%, passing the limit was not always enough; inconclusive = no clear call, values can overlap the other calls;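 also: luminescence divided by OD600 gain over 9 h not by final OD600 alone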
T cruzi repl – T. cruzi replication inhibition; AID 1885; T. cruzi beta-gal in NIH3T3, luminescence, 90 h; inhibition, % (test concentration not listed); 1.4% of 300,000 active;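 active = mean inhibition across valid replicates above about 55%, limit read from the data; inconclusive = mean below that limit but half or more replicates reach it; inactive = mean below it, under half of replicates reach it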;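 also: signal also drops with host cell toxicity which is not excluded here; 0% = plate median of DMSO wells and 100% = zero luminescence signal; higher percent means less beta-gal luminescence so fewer parasites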
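compound dosing = single 50 nL compound addition per well in DMSO | material = NIH/3T3 host cells with β-galactosidase reporter T. cruzi | input = 5,000 host fibroblasts per well | timing = ≥90 h infection period, 3 h prior cell attachment | read-out basis = percent inhibition of parasite-derived β-gal signal | detection = GalScreen β-gal luminescence, detergent lysis, 60 min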
ARNT Alpha ctr – counter-screen for ARNT/TACC3 inhibitors: AlphaScreen artifacts | 50% of 1,200 active | His-ARNT PASB-GST AlphaScreen artifact counter-screen, luminescence | AC50, µM (series often up to 68 µM), without a hit: top-dose activity change, negative = signal decrease | shares compounds with ARNT-TACC3 inh | AID 651705;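 active = every separate test run was called active for a drop in luminescence, with AC50 within twice the top valid dose, actives reach about 71 µM in these data; inconclusive = the separate test runs disagree in their calls; inactive = all runs inactive, including signal change in the wrong direction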
* hit, by the source's call; ? = inconclusive; . = no result given; + = active, no number; [ ] = dose if it differs, or a comment. Shown are actives, neighbours in structure and some others; about 2% of the full set was active somewhere.

SMILES	HIF act	ARNT-TACC3 inh	AI-2 QS mod	T cruzi repl	ARNT Alpha ctr
CCCCOCCCNC(=O)c1cccs1	0	-1	11	5	.
O=C(NCCCn1ccnc1)c1cc2cc([N+](=O)[O-])ccc2oc1=O	0	54*	7	5	3%
C=C(C)COc1ccc(-c2ncnc(C(F)(F)F)c2-c2ccc(OC)cc2)c(O)c1	0	7	7	15	.
O=C(Oc1c(CN2CCOCC2)cc(Cl)c2cccnc12)c1ccccc1	0	52*	20	38	-36%
O=S(=O)(c1ccccc1)N1C[C@H]2[C@@H](c3ccccc31)[C@@H](CO)N2Cc1ccccn1	.	27*	.	.	-31%[42 µM]
C[C@H]1CCCCO[C@H](CN(C)S(=O)(=O)c2ccc(F)cc2)[C@@H](C)CN([C@@H](C)CO)C(=O)c2cc(NC(=O)Nc3ccccc3)ccc2O1	.	-10	.	.	.
CC(C)CN(C(=O)CCNC(=O)c1ccc([N+](=O)[O-])cc1)C1CCS(=O)(=O)C1 (stereo not given)	.	0	.	.	.
Cc1ccccc1Oc1nc(-c2ccccn2)nc2ccccc12	3	51*	22	16	-21%
Oc1c(CN2CCCCC2)cc(Br)c2cccnc12	.	64*	-87*	56*	5.6µM*
COCCN=c1scc(-c2ccco2)n1/N=C/c1ccc(O)c(O)c1O	.	55*	.	.	34µM*
C/C(=N\NC(=O)c1c[nH]c2ccccc12)c1ccc(C)o1	1	62*	19	-2	57µM*
CN(C)CCNC(=O)c1cc(-c2ccccc2)on1	.	.	.	.	-1%[38 µM]
COC(=O)c1ccc2[nH]c3c(c2c1)CC(C)CC3 (stereo not given)	-4	21*	21	-1	-30%
Nc1ccccc1C(=O)N=Nc1[nH]c(N)c2ccccc12	1	62*	-3	1	56µM*
O=C(CSc1n[nH]c(-c2ccccn2)n1)Nc1ccccc1	0	62*	-21	-21	7.7µM*
COc1cccc(NC(=O)Nc2cc(C(=O)O)ccc2C)c1	-1	-2	29	-4	.
CC(C)NC(=O)Nc1ccc2c(c1)C(=O)N([C@H](C)CO)C[C@H](C)[C@@H](CN(C)C(=O)Cc1ccccc1)OCCCC[C@H](C)O2	.	97*	.	.	-7%[38 µM]
O=c1c2ccccc2c(C=NCc2ccccn2)c(O)n1-c1ccccc1	-1	3	11	7	.
C[C@@H]1CN([C@H](C)CO)C(=O)c2cc(NS(C)(=O)=O)ccc2O[C@@H]1CN(C)S(=O)(=O)c1ccc(F)cc1	.	+	.	.	-12%[38 µM]
CC(=O)N(C)C1=C(O)c2ccccc2C(=O)C1=O	0	11*	-6	-12	5%
COc1ccc(/C=N/Nc2cc(N3CCOCC3)ncn2)c(OC)c1	1	3	26	-8	.
CC(C)C(CCNC(=O)CC(Cc1ccccc1)c1ccco1)c1ccco1 (stereo not given)	0	2	21	8	.
COc1cccc(C(=O)Nc2ccc3c(c2)C(=O)N(C)C[C@@H](OC)[C@H](C)CN(C(=O)C2CCCC2)[C@@H](C)CO3)c1	.	-41	.	.	.
Cc1noc(C)c1NC(=O)Nc1ccc2c(c1)C(=O)N([C@@H](C)CO)C[C@H](C)[C@H](CN(C)S(=O)(=O)c1ccc(Cl)cc1)OCCCC[C@@H](C)O2	.	-1	.	.	.
Cc1nnc(NC(=O)c2ccc(S(=O)(=O)N3CCCCCC3)cc2)o1	0	43	11	-19	.
SMILES	HIF act	ARNT-TACC3 inh	AI-2 QS mod	T cruzi repl	ARNT Alpha ctr
Cc1cnc(C=NNC(N)=S)c2cccc(N)c12	.	19	.	.	.
COc1ccc(S(=O)(=O)N(C)C[C@H]2Oc3ncc(/C=C/c4ccccc4)cc3C(=O)N([C@H](C)CO)C[C@@H]2C)cc1	.	-7	.	.	.
Cc1cc(C)c2nc(C)cc(N/N=C/c3ccc(O)cc3)c2c1	-1	55*	3	64*	32µM*
N#Cc1ccc(NC(=O)Nc2cccc(C#N)c2)cc1	-3	.	3	18	.
O=[N+]([O-])c1cc(Cl)cc(/C=N\Nc2ccccn2)c1O	21*	56*	48	57*	25µM*
O=C(N/N=C/c1cccc(C(F)(F)F)c1)c1ccccc1O	0	-6	30	-13	.
COCC(=O)Nc1ccc2c(c1)C(=O)N(C)[C@H]1CC[C@@H](CC(=O)NCc3ccccc3)O[C@@H]1CO2	.	-2	.	.	.
O=S(=O)(N[C@H]1CC[C@H](CCn2cc(-c3ccccn3)nn2)O[C@@H]1CO)c1cccc(Cl)c1	.	109*	.	.	49µM*
COc1ccc(CNC(=O)Nc2ccc(OC)cc2)cc1	0	-5	-5	-19	.
C/C(=N\Nc1ccc(Cl)cc1)c1ccncc1	0	10	17	30	.
O=C(c1cc(-c2ccccc2)on1)N1CCC(N2CCCC2)CC1	.	.	.	.	0%[38 µM]
C[C@@H]1CN([C@@H](C)CO)C(=O)c2cc(NS(=O)(=O)c3ccc(Cl)cc3)ccc2O[C@@H]1CN(C)Cc1ccc(Oc2ccccc2)cc1	.	-1	.	.	.
COc1ccccc1NC(=O)CSc1n[nH]c(-c2ccccn2)n1	-1	61*	42	-21	11µM*
CCC(=O)NC(c1cc(Cl)c2cccnc2c1O)C(C)C (stereo not given)	.	54*	.	.	69µM*
N#Cc1ccc(OCC(O)CN2CCN(CC(O)COc3ccc(C#N)cc3)CC2)cc1 (stereo not given)	0	-5	-6	11	.
Cc1[nH]c(=O)[nH]c(=O)c1/C=N/NC(=O)[C@H](C)NC(=O)OC(C)(C)C	0	54*	20	-14	-4%
Cc1ccc(/C=N/Nc2ccc3ccccc3n2)o1	.	29	6	.	.
COc1cc(/C=N/N(CCO)C2=NS(=O)(=O)c3ccccc32)cc(OC)c1OC	-2	41*	12	-3	-40%
O=C(N[C@@H]1CC[C@@H](CCn2cc(-c3ccccn3)nn2)O[C@@H]1CO)c1ccncc1	.	77*	.	.	38µM*
C=CC1c2cc(O)c(OC)cc2CCN1Cc1sc2ccccc2c1Cl (stereo not given)	.	2	.	.	.
CC(C)NC(=O)Nc1cccc2c1O[C@H](CN(C)C(=O)Nc1ccc(C(F)(F)F)cc1)[C@@H](C)CN([C@@H](C)CO)C2=O	.	+	.	.	-7%[42 µM]
COc1ccc(CN(C)C[C@H]2OCCCC[C@@H](C)Oc3ccc(NC(=O)C4CCCCC4)cc3C(=O)N([C@@H](C)CO)C[C@H]2C)cc1	.	1	.	.	.
O=C(CN1CC(=O)Oc2ccccc21)OCC(=O)c1ccccc1	5	54*	52	-76	8.3µM*
CNC(=O)C(=O)NCC1OCCN1S(=O)(=O)c1ccc([N+](=O)[O-])cc1 (stereo not given)	0	38	40	21	.
O=C(c1cc(-c2ccccc2)on1)N1CCC(CO)CC1	.	.	.	.	-2%[38 µM]

Assay outcomes deposited in PubChem BioAssay by Broad Institute.
